# Screening results: PubChem BioAssay, several laboratories
# A selection: hits, their analogues and other compounds. The true share with any hit is near 3.8%.
# HSF1 activator: increases HSF-1 driven luciferase reporter signal | NIH3T3-HGL HSF-1 luciferase reporter, MG132, 8 h; 100% = twice DMSO control signal | activation, % at 9 µM | hit rate 1.7% among 300,000 | AID 504408;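 active means mean replicate activation of at least 50% with a set share of replicates each reaching 50%; inconclusive means only one of those two conditions met; inactive means mean below 50% and too few replicates reaching it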;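 further: 0% = median of the neutral control wells and 100% = twice that signal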
# HSP90 inh: inhibitors of HSP90 luciferase refolding in rabbit reticulocyte lysate | luciferase refolding luminescence, 3 h | hit rate 0.91% among 290,000 | inhibition, % at 5.6 µM;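 active means inhibition above the screen-wide mean plus 3 SD, computed separately per campaign, cut at about 16% in these data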;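 further: 0% = DMSO wells and 100% = 60 µM geldanamycin wells; inhibitors lower the luminescence because luciferase stays unfolded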
# Lipid droplet: hepatic lipid droplet formation modulation | AML12 mouse hepatocytes, oleate lipid droplets, BODIPY imaging | inhibition, % at 6.5 µM | hit rate 0.4% among 240,000 | AID 1656;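 active means lipid droplet intensity inhibited by at least 50%, with more than 500 cells counted; inconclusive means wells with under 300 cells, treated as cytotoxic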
#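 System: AML12 hepatocytes (mouse). Probe or stimulus: oleic acid at 100 µM to induce lipid droplet formation. Times: overnight treatment with compound plus oleate. Detection: Image-based BODIPY and DAPI two-channel analysis. Evaluation: percent inhibition of filter-corrected integrated lipid droplet intensity per well.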
# NS3 helicase inh: HCV NS3 helicase inhibition; inhibition, % at 10.9 µM; hit rate 0.56% among 290,000; NS3 helicase DNA unwinding, Cy5 molecular beacon fluorescence;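 active means inhibition above the mean of all tested compounds plus 3 SD, set per campaign, cut at about 35% in these data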;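 further: 0% = DMSO wells and 100% = thioflavine S control wells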
#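 test system = hepatitis C virus NS3 helicase domain fragment enzyme | reagent = annealed dual-labelled DNA beacon duplex, ATP-started | times = 1 h at 25 °C | detection = Cy5 fluorescence, 0 and 60 min reads | read-out basis = percent inhibition from t60/t0 fluorescence ratio | control set = DMSO and thioflavine S | replication = one well per compound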
# HSF1 inh: HSF1 inhibition | NIH3T3-HGL HSE-luciferase, MG132-induced, luminescence 8 h; stronger effect = lower value | activity change, negative = inhibition, % at 7.5 µM (by protocol) | AID 2098 | hit rate 0.77% among 300,000;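 active means more than half of replicate wells show activity change below -50%, luminescence cut by over half; inconclusive means some wells, but at most half, below -50%; inactive means no replicate well below -50%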;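 further: luciferase reports HSF-1 transcriptional activity via heat shock element; 0% = median of DMSO wells and -100% = zero luminescence signal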
# * marks the source's active call; other numbers are inactive results; ? = inconclusive; / = no result shown.
SMILES,HSF1 activator,HSP90 inh,Lipid droplet,NS3 helicase inh,HSF1 inh
Cc1nnc(SCC(=O)Nc2nc(-c3ccc(F)cc3)cs2)[nH]c1=O,1,3,5,-1,11
C/C(CCc1oc2ccccc2c1-c1ccc(C)o1)=N/O,/,0,-32,-4,/
CCOC(=O)Cc1csc(NC(=O)c2c(O)c3ccccc3n(CC(C)C)c2=O)n1,56*,3,12,11,14
CCn1c(C)nc2cc(C(=O)NNC(=S)Nc3ccccc3Cl)ccc21,-43,-5,15,-2,-34
COc1cc(O)c(C(=O)/C=C/c2ccccc2)c(OC)c1,107*,3,-14,-3,125
O=C(CN(c1cccc(C(F)(F)F)c1)S(=O)(=O)c1ccc(Cl)c([N+](=O)[O-])c1)NCc1ccccc1,14,0,2,-4,6
CCOC(=O)CC(=O)CSc1nc2c(sc(=S)n2-c2ccc(OCC)cc2)c(=O)[nH]1,0,0,-3,-1,-9
CCCc1ccc(NC(=O)C2CCCN(c3cnccn3)C2)cc1 (centres undefined),61*,1,-8,-3,25
COc1ccc(OC)c(NS(=O)(=O)c2ccc3c(c2)C(C)(C)C(=O)N3C)c1,0,-2,-5,1,0
CCCCN(C)C(=O)C1CCCN(S(=O)(=O)c2ccc3c(c2)oc(=O)n3C)C1 (centres undefined),1,-5,7,10,0
CCOc1cc(/C=C2/C(=O)ON=C2C)ccc1OCc1ccc(F)cc1,63*,-1,/,6,22
CCOc1ccc(S(=O)(=O)Nc2ccc(C(=O)NCCCN3CCOCC3)cc2)cc1,1,/,/,/,-3
CCOc1ccc(-c2ccc(SC)nn2)cc1,2,73*,-5,0,-12
Oc1ccc(/C(Cc2ccc3ccccc3n2)=N\Nc2ccccc2)c(O)c1,29,-2,2,7,16
CCOC(=O)c1cc2c(c(CSc3nc4ccccc4c(=O)n3Cc3ccco3)c1)OCOC2,58*,-2,1,5,17
NC(N)=NC1=NC(=O)C(Cc2ccccc2)S1 (centres undefined),-7,-1,1,8,0
CC(Nc1ncnc2sccc12)c1ccccc1 (centres undefined),-84,2,-42,-7,-81*
CCn1c(SCc2ccccc2)nc2c1c(=O)[nH]c(=O)n2C,43,-1,-6,4,40
CC(C(=O)NN)c1ccc([N+](=O)[O-])cc1 (centres undefined),2,1,10,-1,-3
Cc1onc(-c2ccccc2)c1C(=O)N1CCN(c2ccc([N+](=O)[O-])cc2)CC1,9,-1,-6,-5,1
CCc1cccc(NC(=O)c2sc3nc4n(c(=O)c3c2C)CCC4)c1,55*,-3,14,1,43
Cc1sc2nc(CSc3cccc(C(F)(F)F)c3)[nH]c(=O)c2c1C,82*,-6,-4,2,33
O=C(Nc1ccc2c(c1)OCCO2)N1CCN(c2ccccc2)CC1,-59,-4,/,-2,-57*
CCc1nc(N2CCN(S(=O)(=O)c3ccc(Br)cc3)CC2)c2c(C)c(C)sc2n1,77*,5,/,-1,42
Nc1nc(CCl)nc(Nc2cccc3ccccc23)n1,-79,1,16,20,-77*
SMILES,HSF1 activator,HSP90 inh,Lipid droplet,NS3 helicase inh,HSF1 inh
Cc1nc(NC(=O)CC(C)C)sc1-c1csc(Nc2ccc(Cl)cc2)n1,37,6,/,1,8
O=C1/C(=C/c2cccnc2)CCc2c1[nH]c1ccccc21,11,-3,-2,-4,3
COc1ccc(C(=O)NC(C)c2nnc(SCC(=O)NC3CCCC3)n2C)cc1 (centres undefined),8,2,-2,13,-6
COc1ccc(/C=C/C(=O)OC2CCCN(C)C2)cc1 (centres undefined),?,10,6,-6,13
Cc1c(NC(=O)CSc2nnc3c4ccccc4n(CCc4ccccc4)c3n2)c(=O)n(-c2ccccc2)n1C,88*,-4,/,-11,66
Cc1ccccc1/C(N)=N/OC(=O)c1ccc(F)cc1,58*,-3,8,5,27
Cc1c(/C=C/C(=O)c2ccccc2)cnn1C,-5,1,/,-2,12
CCCc1cc2c(=O)c(-c3ccc4c(c3)OCCO4)coc2cc1OC(=O)c1ccco1,64*,3,/,4,33
O=C(c1ccc2c(=O)n3c(nc2c1)CCCCC3)N1CCN(C(c2ccccc2)c2ccccc2)CC1,62*,10,10,5,23
COc1ccc(NC(=O)COc2ccc(-c3nn(C)c(=O)c4ccccc34)cc2)cc1,-86,3,11,12,-83*
Cc1ccc(CNC(=O)c2ccc(N3CCC4(CC3)CC(c3ccccc3)=NO4)c(NC(=O)c3ccccc3)c2)cc1,-38,/,/,/,-25
Cc1ccnc(Nc2nc(-c3ccc(F)cc3)cs2)c1,80*,13,2,-9,44
Fc1ccccc1/C=C/c1ccc2ccccc2n1,-13,6,-10,0,-25
COc1cc(NC(=O)c2cc3c(C)nc4ccccc4c3o2)cc(OC)c1OC,-52,0,/,-3,-51*
Cc1cc(C)c(C)c(S(=O)(=O)NCC(=O)Nc2ccccc2F)c1C,14,4,-20,-10,-4
COc1ccc(OCCCCc2c(C)n[nH]c2C)cc1,-22,/,/,/,-7
Nc1c(C(=O)c2ccc(Cl)cc2)sc2nc3c(cc12)CCC3,51*,6,-18,-2,27
CCC(=O)N1C(C(=O)N2CCCC2)CSC1c1ccc(OC)cc1 (centres undefined),-90,-1,-8,6,-88*
CC(=O)Nc1cc2ccccc2oc1=O,-26,-2,6,4,-4
COc1ccc(/C=C(\NC(=O)c2cccs2)C(=O)NN)cc1OC,3,1,8,9,6
COc1cc([N+](=O)[O-])c(OC)cc1SCc1n[nH]c(=S)n1-c1ccc(F)cc1,4,-1,-14,-13,-6
COc1ccc(CNC(=O)OCCN2CCN(S(=O)(=O)c3ccc(C)cc3)CCC2=O)cc1,-75,2,-6,2,-68*
COc1ccc(C2CC(=O)C3=C(C2)Nc2ncnn2C3c2ccccc2)cc1 (centres undefined),81*,1,-1,-7,40
COc1cccc(COC(=O)Nc2ccccc2F)c1,74*,6,-3,-13,45
Cc1ccc(NC(=S)NCc2ccc(Cl)cc2)c(OC(F)F)c1,18,0,-4,-5,3
